The values that follow come from ChEMBL document CHEMBL1151423, “Pharmacokinetics-pharmacodynamics of gatifloxacin in a lethal murine Bacillus anthracis inhalation infection model” (Antimicrob Agents Chemother, 2007).

The nature of series [1]: Half life in human. The class given is ADME, organism-based. The note with it: in vivo.
Series [2] in a line: Ratio of AUC (0 to 24 hrs) for Enterococcus infected patient to MIC for Enterococcus. It is filed as functional.
Series [3] relates to Mus musculus. The experiment in a line: Tlag in mouse at 10 to 100 mg/kg, ip. The class given is ADME, organism-based. Also on record: dose 10-100 mg/kg, route intraperitoneal. The conditions noted are these: in vivo. The gist of the method:
(§1)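 Mice, three groups, each received a single intraperitoneal gatifloxacin dose of 10, 50 or 100 mg/kg. Sera were taken by exsanguination under anaesthesia from three mice per group at 0.25–12 h post-dose and stored at −70°C. Levels were measured by bioassay (S. aureus ATCC 29213 indicator; standard curve in control mouse serum) in triplicate, detection range 0.12–64 μg/ml. Pooled data were fitted by maximum likelihood to a two-compartment model with first-order absorption and lag time.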

For series [4], the system named is Mus musculus. The experiment in a line: Apparent peripheral volume of distribution in mouse at 10 to 100 mg/kg, ip. The arrangement: dose 10-100 mg/kg, route intraperitoneal. The class given is ADME, organism-based. The note with it: in vivo. The gist of the method:
as §1

The next series concerns Bacillus anthracis. Nature of the series: Antimicrobial activity against Bacillus anthracis Ames after 18 hrs by microdilution method. The class given is functional.
A short description of series [5]: Ratio of AUC (0 to 24 hrs) for Staphylococcus aureus infected ICR/Swiss mouse model to MIC for Staphylococcus aureus. The class given is functional.
A short description of series [6]: Apparent total clearance in human. It is filed as ADME, organism-based. The note with it: in vivo, read-out: CLt/F (converted).
Series [7] can be described thus: Ratio of AUC (0 to 24 hrs) for Staphylococcus infected patient to MIC for Staphylococcus. It is filed as functional.
Series [8] in a line: Apparent total clearance in mouse at 10 to 100 mg/kg, ip. The class given is ADME, organism-based. The arrangement: dose 10-100 mg/kg, route intraperitoneal. The conditions noted are these: in vivo, read-out: CLt/F (converted). The gist of the method:
as §1

Series [9] is described as follows: Half life in mouse at 10 to 100 mg/kg, ip. The class given is ADME, organism-based. The arrangement: dose 10-100 mg/kg, route intraperitoneal. The conditions noted are these: in vivo. The method, boiled down:
as §1

The test system of series [10] is Mus musculus. The experiment in a line: Apparent distribution clearance in mouse at 10 to 100 mg/kg, ip. The conditions noted are these: in vivo. The arrangement: dose 10-100 mg/kg, route intraperitoneal. It is filed as ADME, organism-based. The method, boiled down: as §1
For series [11], the system named is Mus musculus. The experiment in a line: Apparent volume of distribution with respect to the bioavailability in mouse at 10 to 100 mg/kg, ip. The class given is ADME, organism-based. The conditions noted are these: in vivo. The gist of the method: as §1

In brackets after ≈: the same amount, converted by molar mass.

Turning to `COc1c(N2CCNC(C)C2)c(F)cc2c(=O)c(C(=O)O)cn(C3CC3)c12` (configuration not stated) [GATIFLOXACIN], the values for the half-life in [1] and in series [9] were 9 h and 0.6 h, respectively. The Ratio was found to be 85 in [2], 83 in series [5] and 85 in series [7]. Besides, the Tlag with Mus musculus [3] worked out at 0.23 h. Further, the Vp/F in the series with Mus musculus [4] stood at 1.6 L/kg. Besides, the MIC against Bacillus anthracis came to 0.125 µg/mL (≈ 0.333 µM). In addition, the CL/F in series [6] is 1.67 mL/min/kg; in series [8], 45 mL/min/kg. Moreover, the CLd/F in the series on Mus musculus [10] is 128 mL/min/kg. The Vc/F in the series with Mus musculus [11] is 0.2 L/kg.
